High-throughput results from PubChem BioAssay.
UCH37 inh – human UCH37 deubiquitinating enzyme inhibition; inhibition, % (test concentration not listed); purified proteasome/UCH37, Ub-AMC cleavage fluorescence; actives 0.33% (n = 330,000); Q9Y5K5; AID 588478;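 active means mean inhibition over replicate wells above about 20%, limit read from the data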;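 further: 0% = compound-free wells with enzyme and 100% = wells lacking proteasome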
Target sequence (Q9Y5K5 whole entry, looked up): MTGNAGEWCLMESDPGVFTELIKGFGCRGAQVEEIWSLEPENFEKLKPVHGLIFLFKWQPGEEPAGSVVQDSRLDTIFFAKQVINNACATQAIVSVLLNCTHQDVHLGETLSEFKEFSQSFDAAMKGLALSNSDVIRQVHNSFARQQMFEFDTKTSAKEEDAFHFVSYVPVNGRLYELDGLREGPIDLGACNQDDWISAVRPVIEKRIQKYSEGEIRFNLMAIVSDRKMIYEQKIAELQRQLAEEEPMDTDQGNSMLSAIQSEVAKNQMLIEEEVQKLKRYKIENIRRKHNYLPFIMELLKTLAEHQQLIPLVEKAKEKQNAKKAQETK
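Assay system: Proteasome-bound UCH37. Buffer or medium: pH 7.4 Tris-HCl (50 mM) with ovalbumin, ATP-MgCl2, DTT. Incubation: 30 min preincubation with enzyme, 25 min cleavage at room temperature. Measured by: fluorescence, ex 355 nm, em 460 nm. Read-out basis: percent inhibition. Control set: wells without proteasome as full block, compound-free enzyme plus substrate as uninhibited.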
NR3A LBD binder – modulators (binders) of human NR3A ligand-binding domain | NR3A LBD differential scanning fluorimetry, Tm shift; 0% = protein alone, 100% = glycine-bound protein | Tm shift relative to glycine control, % at 25 µM | actives 2.5% (n = 340,000) | AID 1259313;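 active means melting temperature shift of at least 10% of the positive control shift, at one fixed dose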
SENP1 FRET inh – inhibitors of human SENP1 SUMO protease catalytic domain. Q9P0U3. recombinant SENP1 catalytic domain, CyPet-SUMO1-YPet FRET cleavage. inhibition, % at 10 µM. actives 0.21% (n = 360,000);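 active means inhibition at least 30% at 10 µM, raw YFP signal under a set limit, fluorescence ratio 0.5 to 1.5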;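 further: 0% = enzyme with DMSO and 100% = no enzyme wells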
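Controls: no-enzyme wells low, DMSO-plus-enzyme wells high control. Test system: human recombinant His6-tagged SENP1 catalytic domain enzyme. Reagent: SFCypet-SUMO1-SFYpet FRET protein substrate, 25 nM final. Doses: one dose per compound, 10 µM, 0.5% DMSO. Detection: FRET, CFP and YFP emission. Timing: 50 min reaction at room temperature.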
ATG4B inhibitor – ATG4B (human) cysteine protease inhibition | actives 0.51% (n = 340,000) | inhibition, % at 8.33 µM | ATG4B cleavage of LC3-PLA2, NBD-HPC fluorescence, 1 h; in the data active means inhibition above about 40%
NadD inh – blocks S. aureus nicotinate mononucleotide adenylyltransferase; purified NadD enzyme, colorimetric absorbance read-out; inhibition, % at 20 µM; actives 0.78% (n = 360,000); in the data active means inhibition above about 26%
* hit, by the source's call; i = inactive; / = no result given; ! = repeats disagree. A selection: hits, their analogues and other compounds. The true share with any hit is near 3.6%.

SMILES	UCH37 inh	NR3A LBD binder	SENP1 FRET inh	ATG4B inhibitor	NadD inh
COc1ccc(C=NNc2nc3ccccc3s2)cc1O	-3.5	/	/	/	/
O=C(Nc1cccc(Cl)c1)Nc1nccs1	3.3	31.3*	0.5	0.4	0.0
CCn1nnc(-c2ccccc2NS(=O)(=O)c2ccc(C(=O)OC)cc2)n1	3.6	12.2*	1.8	-5.3	-4.0
CCOC(=O)c1ccc2c(c1)n(CCO)c(C)[n+]2CC	4.1	-0.4	-1.6	-3.5	9.8
COc1ccc(NC(=O)N(C)C[C@H]2Oc3c(NC(=O)Nc4ccc(C(F)(F)F)cc4)cccc3C(=O)N([C@H](C)CO)C[C@@H]2C)cc1	0.1	15.8*	0.3	-9.8	0.4
COc1ccc(-c2sc3ccccc3c2-c2ccc(O)cc2)cc1	/	13.6*	0.4	12.0	-7.1
Cc1cc(C(=O)c2ccc(Cl)cc2)c(NC(=O)CCl)s1	4.3	11.6*	2.5	-5.1	-8.0
O=C(NCc1ccccn1)Nc1cc(Cl)cc(Cl)c1	1.4	-4.9	1.2	11.8	0.9
O=[N+]([O-])c1cc(S(=O)(=O)N2CCCC2)ccc1NN=Cc1ccncc1	7.3	/	/	/	/
O=C1C2C3C=CC(CC3)C2C(=O)N1N=Cc1c[nH]c2ccccc12 (stereo not drawn)	3.0	/	/	/	/
COc1ccc(CC(C)=NNC(=O)c2ccncc2)cc1	2.3	/	/	/	/
CCCCCCC1CC(CSc2ncn[nH]2)OC1=O (stereo not drawn)	0.9	14.9*	0.5	1.8	5.3
O=C(Cc1ccc(Cl)cc1)Nc1ccc(N2CCCC2)cc1	6.6	-5.3	-4.8	-4.7	29.9
CC(=O)Nc1nc(C)c(CCC2OCCO2)c(=O)[nH]1	3.8	12.1*	1.8	4.9	-6.6
CC(=NNC(=O)c1ccc(NS(=O)(=O)c2cccs2)cc1)c1ccc2c(c1)OCO2	7.5	/	/	/	/
O=C(NN=Cc1ccsc1)c1cc2ccccc2o1	-53.9	/	/	/	/
COc1ccccc1NC(=O)Nc1ccc(F)c(F)c1	3.3	23.0*	-1.3	-1.5	-4.0
CC(C)OC(=O)c1ccc(NC(=O)Cn2c(-c3nonc3N)nc3ccccc32)cc1	2.1	19.2*	-7.5	-5.2	1.9
O=C(ON=C1CCS(=O)(=O)c2sccc21)c1ccc(F)cc1	-0.8	/	/	/	/
Nc1ccc(C(=O)N/N=C/c2cccc(Oc3ccccc3)c2)cc1	/	10.3*	1.4	-13.3	-2.1
Cc1ccccc1-n1c(SCC(=O)N/N=C/c2c(C)nn(-c3ccccc3)c2C)nc2ccccc2c1=O	/	20.5*	1.1	32.9	28.9
O=C(C[n+]1ccc(/C=C/c2ccccc2)cc1)c1ccc2c(c1)OCCO2	/	1.5	-96.6	4.6	-3.7
COCCn1c(=NC(=O)C2COc3ccccc3O2)sc2cc(S(N)(=O)=O)ccc21 (stereo not drawn)	/	17.1*	-7.2	-15.6	-2.2
CC(=NN=C(N)SC1CC(=O)N(c2ccc(Cl)c(Cl)c2)C1=O)c1cccs1 (stereo not drawn)	10.1	/	/	/	/
COc1ccc(C)cc1NC(=O)C(=O)NN=C(C)CC(=O)Nc1cccnc1	2.8	/	/	/	/
SMILES	UCH37 inh	NR3A LBD binder	SENP1 FRET inh	ATG4B inhibitor	NadD inh
Cc1ccc(/C=C2/SC(=S)N(c3ccc(S(=O)(=O)Nc4nccs4)cc3)C2=O)cc1	3.4	3.7	1.0	-2.6	62.3*
CCc1c(C(=O)NN=Cc2ccc(C)o2)csc1C	5.5	/	/	/	/
Cc1occc1C(=O)Nc1ccc([N+](=O)[O-])cc1Br	1.2	0.8	3.5	5.1	-2.1
CC(C)(C)c1ccc(OCC(=O)N/N=C/c2cc(Br)ccc2OC(=O)c2ccco2)cc1	/	22.8*	-89.5	-3.8	24.9
NN=C1CCCc2c1[nH]c1ccc([N+](=O)[O-])cc21	10.1	/	/	/	/
CC(=O)c1ccc(NC(=O)CSC2=NS(=O)(=O)c3cc(Cl)ccc3N2)cc1	6.5	12.2*	1.0	-12.8	1.1
COc1ccc(NC(=O)c2ccc(-c3ccc(OC)cc3)s2)cc1	-15.5	22.3*	2.5	3.4	2.3
O=[N+]([O-])c1ccc(N/N=C/c2ccc(OCc3cccc4ccccc34)cc2)nc1	/	28.0*	-27.4	2.7	1.3
CSc1cccc(NC(=O)/C=C/c2ccco2)c1	0.4	-6.0	-17.8	-0.1	11.3
COc1ccc(C)cc1S(=O)(=O)N1CCC2(CC1)OCCN2S(=O)(=O)c1cccs1	-0.9	15.5*	1.2	-3.5	-3.5
O=C(COc1ccc2ccccc2c1)NN=CC1CC=CCC1 (stereo not drawn)	5.0	/	/	/	/
COc1ccc(/C=N/NC(=O)c2cccc(NC(=O)c3ccc(Cl)cc3)c2)c(OC)c1	/	10.8*	-0.1	-20.8	13.2
O=C1CC(C(=O)Nc2ccc(Cl)c(Cl)c2)S/C(=N\N=Cc2ccco2)N1 (stereo not drawn)	4.3	/	/	/	/
CC(C)NC(=O)Nc1cccc2c1O[C@H](CN(C)C(=O)NC(C)C)[C@@H](C)CN([C@H](C)CO)C2=O	20.2*	-1.8	-1.0	3.8	-3.0
